Activity calls are given as the source filed them. No cut-off for these calls is given here.
Key:
[1] = tested on: Usutu virus; assay: Antiviral activity against USUV 3345 isolate Arb276 infected in human A549 cells assessed as reduction in viral replication pretreated with virus for 1 hr followed by infection of cells with compound treated-virus for 20 hrs by focus reduction assay; type: functional, organism-based; details: Usutu virus, 3345, A549; for EC90: time 21 hrs
Procedure, shortened: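 Dose-response: serial dilutions (100 to 0.13 μM) preincubated 1 h at 37 °C with virus (MOI 0.02), then added to cells for 20 h (USUV) or 30 h (ZIKV) in 2% FBS DMEM. Cells per well: Vero 1.2 × 10^4, A549 1.3 × 10^4, Huh7 1.6 × 10^4. Foci immunostained and counted. EC50/EC90 fitted by variable-slope sigmoidal curve, mean of three independent experiments.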

[2] = tested on: Usutu virus; assay: Antiviral activity against USUV 3345 isolate Arb276 infected in African green monkey Vero cells assessed as viral growth inhibition at 0.13 to 100 uM pretreated with cells 2 hrs prior to viral infection by time of addition assay; type: functional, organism-based; details: dose 0.13-100 µM
Procedure, shortened: (§1)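 Time-of-addition assay in Vero. Serial dilutions (100 to 0.13 μM) were added to cells 24 h or 2 h before infection, during the 2 h infection, or post-infection for 24 h (USUV) or 30 h (ZIKV). Cells were fixed in cold acetone-methanol (50:50) and infected cells detected by indirect immunostaining. EC50/EC90 came from variable-slope sigmoidal fits; mean of three independent experiments.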

[3] = tested on: Usutu virus; assay: Antiviral activity against USUV 3345 isolate Arb276 infected in African green monkey Vero cells assessed as titer reduction in viral progeny production at 15 uM treated for 2 hrs followed by virus removal and subsequent addition of medium containing compound measured after 48 hrs by focus reduction assay; type: functional, organism-based; details: time 50.0 hrs
Procedure, shortened: (§2)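 Vero cells seeded 6.5 × 10^4/well, exposed in duplicate for 2 h at 37 °C to virus (MOI 0.1) mixed with compound at 5 or 15 μM. After three washes, medium containing compound was added for 48 h. Supernatants were clarified and titred on Vero by focus reduction (USUV, FFU/ml) or plaque assay (ZIKV, PFU/ml). DMSO-matched infected controls; mean of three experiments.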

[4] = Cytotoxicity against human Huh-7 cells infected with USUV 3345 isolate Arb276 pretreated with virus for 1 hr followed by infection of cells with compound treated-virus for 20 hrs by MTS assay; type: toxicity, cell-based
Procedure, shortened: (§3)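 MTS viability assay. Cells were treated under the same conditions as the antiviral assays. Absorbance was expressed as % of medium-only cells, and CC50 was derived from the curve. Seeding densities were 1.2 × 10^4/well for Vero, 1.3 × 10^4/well for A549 and 1.6 × 10^4/well for Huh7. DMEM with 2% FBS.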

[5] = Cytotoxicity against human A549 cells infected with USUV 3345 isolate Arb276 pretreated with virus for 1 hr followed by infection of cells with compound treated-virus for 20 hrs by MTS assay; type: toxicity, cell-based; procedure, shortened: as §3
[6] = tested on: Usutu virus; assay: Antiviral activity against USUV 3345 isolate Arb276 infected in African green monkey Vero cells assessed as viral growth inhibition at 0.13 to 100 uM treated immediately after viral infection for 2 hrs by time of addition assay; type: functional, organism-based; details: dose 0.13-100 µM, in the assay text read “during viral infection” for “immediately after viral infection”; procedure, shortened: as §1
[7] = Aqueous solubility in deionized water containing 1.38% DMSO; type: physicochemical
[8] = Cytotoxicity against human Huh-7 cells infected with ZIKV MR766 pretreated with virus for 1 hr followed by infection of cells with compound treated-virus for 30 hrs by MTS assay; type: toxicity, cell-based; procedure, shortened: as §3
[9] = Selectivity index, ratio of CC50 for African green monkey Vero cells infected with ZIKV MR766 to EC50 for ZIKV MR766 infected in African green monkey Vero cells; type: toxicity, cell-based; details: read-out: Ratio CC50/EC50
[10] = tested on: Zika virus; assay: Antiviral activity against ZIKV MR766 infected in African green monkey Vero cells assessed as titer reduction in viral progeny production at 15 uM treated for 2 hrs followed by virus removal and subsequent addition of medium containing compound measured after 48 hrs by plaque reduction assay; type: functional, organism-based; details: time 50.0 hrs; procedure, shortened: as §2

SMILES | EC50 [1] | EC90 [1] | Activity [2] | Activity [3] | CC50 at 21 h [4] | CC50 at 21 h [5] | Activity [6] | solubility [7] | CC50 at 31 h [8] | selectivity ratio [9] | Activity [10]
O=C1[C@@H]2CCCN2[C@@H](c2ccc([C@H]3C[C@@H](O)[C@@H](CO)O3)cc2)N1c1ccc([N+](=O)[O-])cc1 | 6.42 µM | 12 µM | inactive | Active | > 500 µM | > 500 µM | inactive | > 947 µg/mL | > 500 µM | > 63 | Active
O=C1C[C@H](c2ccc([C@H]3N(c4ccc([N+](=O)[O-])cc4)C(=O)[C@@H]4CCCN43)cc2)O[C@@H]1CO | 6.82 µM | 15.2 µM | inactive | Active | > 500 µM | > 500 µM | inactive | > 897 µg/mL | > 500 µM | > 51 | Active
